Measured values as given in paper PMC3755880 (The Biochemical journal, 2009).
pKi: −log10 of the molar value. No end group written: not given here.

Legend:
[1] = tested on: interaction between Iα and the catalytic domain of PKN1; settings: ref [24]; cited from earlier work
[2] = target: T1, PKN (Homo sapiens, UniProt Q16512); settings: cited from earlier work; for inhibition of kinase activity of PKN: ref [20]
[3] = tested on: cellular membranes; settings: ref [28]; cited from earlier work
[4] = tested on: androgen receptor-induced tumour cell proliferation; settings: by inhibition of PKN1; ref [7]; cited from earlier work
[5] = target: T2, human PKN1 (Homo sapiens, UniProt Q16512); experiment: In vitro kinase assay, δpeptide substrate, PKN1 catalytic domain; type: biochemical; settings: for inhibition of peptide kinase activity of PKN1: δpeptide substrate, various peptide concentrations, up to 50 μM, 30 °C, 5 min, pH 7.5, 40 μM ATP, representative of three independent experiments
[6] = tested on: catalytic domain of all isoforms of PKNs; settings: ref [24], cited from earlier work
[7] = tested on: PKCδ; settings: ref [24]; cited from earlier work
[8] = tested on: PKA; settings: ref [24]; cited from earlier work
[9] = tested on: rat PKCδ; experiment: Phosphorylation of GST-tagged oligopeptides by PKCδ; type: biochemical; settings: GST-fused peptide substrate; 30 °C, 5 min
[10] = tested on: rat PKCα; experiment: Phosphorylation of GST-tagged oligopeptides by PKCα; type: biochemical; settings: GST-fused peptide substrate; 30 °C, 5 min
In short: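 GST-fused rat PKCα catalytic domain (332–end) was Sf9/baculovirus-expressed and purified. Reactions were stopped in boiled Laemmli buffer, run on 15% SDS/PAGE, and phosphorylation was read by radioactivity imaging.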

[11] = target: T2, human PKN1; experiment: Phosphorylation of GST-tagged oligopeptides by PKN1; type: biochemical; settings: GST-fused peptide substrate; 30 °C, 5 min
[12] = target: T1, PKN; experiment: In vitro kinase assay, PKN; type: biochemical; settings: Supplementary Figure S4
In short: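 Catalytic domains of human PKN1 (543–end) and PKC isoforms were GST-fused, baculovirus/Sf9-expressed and affinity-purified. 10 ng kinase was incubated 5 min at 30 °C in 20 mM Tris/HCl pH 7.5, 4 mM MgCl2, 40 μM ATP, [γ-32P]ATP, 100 μM δpeptide (PKCδ 137–153, A147S) and BSA or GST, ± peptides. Reactions were read on P81 paper by Cherenkov counting; no-peptide activity = 100%.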

T1 sequence (Q16512 543-942 limits assumed): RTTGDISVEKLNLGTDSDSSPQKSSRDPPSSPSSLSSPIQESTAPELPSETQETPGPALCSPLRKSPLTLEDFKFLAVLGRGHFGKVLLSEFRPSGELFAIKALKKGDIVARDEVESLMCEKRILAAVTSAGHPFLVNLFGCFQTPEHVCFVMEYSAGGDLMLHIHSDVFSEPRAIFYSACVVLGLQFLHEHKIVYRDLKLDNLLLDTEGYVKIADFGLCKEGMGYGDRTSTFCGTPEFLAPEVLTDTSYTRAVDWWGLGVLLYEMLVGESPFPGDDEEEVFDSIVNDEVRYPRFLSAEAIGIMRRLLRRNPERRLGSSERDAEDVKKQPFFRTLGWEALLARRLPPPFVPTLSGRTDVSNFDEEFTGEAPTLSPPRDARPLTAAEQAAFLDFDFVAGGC
T2 sequence (Q16512 543-942 limits assumed): as above

In the case of CCCCC/C=C\C/C=C\C/C=C\C/C=C\CCCC(=O)O [Arachidonic acid, arachidonic acid], the “effect on interaction between Iα and catalytic domain of PKN1” value [1] is given as “directly interfere with the interaction”, the “relief of autoinhibition of wild-type PKN1 by Iα” value [1] is given as “relieve the catalytic activity of wild-type PKN1 from autoinhibition by Iα” and the “activation of PKN in vitro” value ([2]; ref [1]) is given as “activated”.
For CC1CNCCN1S(=O)(=O)c1cccc2cnccc12 (stereo not shown) [H-7], the “inhibition of kinase activity of PKN” value [2] is given as “potently inhibit”.
In the case of O=C(O)CCCc1ccc2ccc3cccc4ccc1c2c34 [Pyrenebutyrate, pyrenebutyrate], the “ability of CPP-fused peptides to translocate across cellular membranes” value [3] is given as “improve the ability of CPP-fused peptides to translocate across cellular membranes”.
For Cn1cc(C2=C(c3cn(CCCSC(=N)N)c4ccccc34)C(=O)NC2=O)c2ccccc21 [Ro318220], the “effect on androgen receptor-induced tumour cell proliferation” value [4] is listed as “blocks proliferation”.
For CN(C)CCCn1cc(C2=C(c3c[nH]c4ccccc34)C(=O)NC2=O)c2ccccc21 [bisindolylmaleimide I], the “inhibition of kinase activity of PKN” value [2] is listed as “potently inhibit”.
In the case of AEVTFRNPVIERIPRLRR, the “inhibition of peptide kinase activity of PKN1” value (“inhibition … of PKN1” for short) [5] was “partially inhibited”.
In the case of “His6-tagged Iα: His-tagged region comprising amino acid residues 455–511 of PKN1”, the “inhibition of PKN kinase activity by His-tagged Iα” value ([6]; direct effects on the catalytic region) is given as “potently inhibited”, the “inhibition of catalytic domain of all PKN isoforms” value [6] is given as “inhibited” and the “effect on PKCδ” value [7] is given as “no inhibitory effect”. For the same molecule, the “effect on PKA” value [8] was “no inhibitory effect”.
In the case of KRRKPSFRNP [NS1], the “phosphorylation by PKCδ” value [9] was “efficiently phosphorylated” and the “phosphorylation by PKCα” value [10] was “efficiently phosphorylated”.
For LSKVTSKCGS [tau320], the “phosphorylation by PKCδ” value [9] was “efficiently phosphorylated” and the “phosphorylation by PKN1” value [11] was “efficiently phosphorylated”.
For NERHEVQLDMEPQGCLV, the “inhibition … of PKN1” value [5] was “did not inhibit”.
With PRLRRQKKIFSKQQG [PRL] the pKi [5] was 6.15 and the “effect on apparent Km for δpeptide” value ([5]; Michaelis–Menten fit, increasing PRL concentrations) was “increased the apparent Km”.
In the case of PRLRRQKKIFSKQQG-NH-CH2CH2-SH [PRL-SH], the “selectivity for PKN over PKC in vitro” value [12] was “selective inhibition of PKN”.
In the case of PVIERIPRLRRQKKI, the “inhibition … of PKN1” value [5] was “partially inhibited”.
With QKKIFSKQQGKAFQAARQMN the “inhibition … of PKN1” value [5] was “partially inhibited”.
